In PubChem BioAssay AID463145 (The Scripps Research Institute Molecular Screening Center, 2010) one finds fold change data, which are given here for 6 compounds.

The source made the active and inactive calls.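 Rule for the calls: active = FXR activation with a fold change above 2; inactive = the rest.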

This experiment deals with Bile acid receptor (Homo sapiens) (UniProt Q96RI1). Briefly: activation of FXR ligand-binding domain – cell-based, luciferase luminescence, assay provider, powder samples, selectivity assay for RORA inverse agonist project, late-stage follow-up (AID 463145). Particulars: HEK293T GAL4-FXR LBD luciferase reporter, 18-24 h; at 10 µM; stronger effect = higher value. In outline: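 Assay system – HEK293T cells cotransfected with GAL4-FXR LBD and UAS-luciferase reporter · Compound dosing – one dose, 10 µM nominal · Schedule – 20 h compound exposure after replating 24 h post-transfection · Technique – luciferase luminescence · Read-out – fold change versus DMSO vehicle · Controls – DMSO-treated cells as vehicle reference · Repeats – 6 replicates, averaged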
Sequence of Bile acid receptor (Homo sapiens) (Q96RI1 whole entry, looked up, the tested form may be a part): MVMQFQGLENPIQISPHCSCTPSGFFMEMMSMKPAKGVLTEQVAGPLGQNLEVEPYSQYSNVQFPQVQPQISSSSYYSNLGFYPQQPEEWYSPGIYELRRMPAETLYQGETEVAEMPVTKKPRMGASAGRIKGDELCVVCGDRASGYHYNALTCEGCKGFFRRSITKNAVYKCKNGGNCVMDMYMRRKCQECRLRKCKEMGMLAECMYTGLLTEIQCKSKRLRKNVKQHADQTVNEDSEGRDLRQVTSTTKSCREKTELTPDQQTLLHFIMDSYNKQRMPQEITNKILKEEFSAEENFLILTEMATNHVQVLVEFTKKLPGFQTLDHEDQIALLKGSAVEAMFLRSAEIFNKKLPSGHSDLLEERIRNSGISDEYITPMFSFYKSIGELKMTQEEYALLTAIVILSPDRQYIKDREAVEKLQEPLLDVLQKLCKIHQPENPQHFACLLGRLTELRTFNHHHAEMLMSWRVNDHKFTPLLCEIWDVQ
On the technique in general: A reporter such as luciferase makes a cellular process visible.
Turning to `O=C(Nc1ccc(C(O)(C(F)(F)F)C(F)(F)F)cc1)c1c(F)cccc1F`, the fold change was 1.06 (inactive).

With `O=C(Nc1ccc(C(O)(C(F)(F)F)C(F)(F)F)cc1)c1ccc(Cl)cc1`, the fold change was 1.14 (inactive).

As for `O=C(Nc1ccc(C(O)(C(F)(F)F)C(F)(F)F)cc1)c1ccc(F)cc1Cl`, the fold change was 1.07 (inactive).

As for `O=C(Nc1ccc(C(O)(C(F)(F)F)C(F)(F)F)cc1)c1ccccc1C(F)(F)F`, the fold change was 0.846 (inactive).

Consider `O=S(=O)(Nc1ccc(C(O)(C(F)(F)F)C(F)(F)F)cc1)c1cccs1`, for which the fold change is 1.21 (inactive).

As to `O=C(Nc1ccc(C(O)(C(F)(F)F)C(F)(F)F)cc1)c1ccc(F)cc1F`, the fold change was 1.52 (inactive).
